What all share (assay type): functional
For test [1], the system named is Radical scavenging activity. In words: Antioxidant effect assessed as DPPH radical scavenging activity. A digest of the protocol:
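Compound at five concentrations (0.16–100.0 µM) mixed 1:1 with 0.1 mM DPPH in EtOH, 30 min at 37 °C, absorbance at 517 nm. Scavenging % = (Acontrol − Asample)/Acontrol × 100; IC50 from concentration series.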

The test system of test [2] is PC-12. Put plainly: Antioxidant effect against hydrogen peroxide-induced impairment in PC12 cells assessed as cell viability at 0.4 uM by MTT assay relative to control. The conditions noted are these: Rattus norvegicus, read-out: Activity. An outline of the steps:
(§1)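 PC12 cells seeded in RPMI 1640 with 10% newborn bovine serum; after 24 h, compound (0.4–50 µM) added together with freshly prepared H2O2 (0.2 mM final) in PBS for 1 h. Then MTT (0.5 mg/mL in PBS) for 4 h, lysis with 5% i-BuOH/10% SDS/0.004% HCl overnight, OD 570 nm; viability as % of untreated control; n = 5, mean ± SD.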

The test system of test [3] is PC-12. Put plainly: Antioxidant effect against hydrogen peroxide-induced impairment in PC12 cells assessed as cell viability at 2 uM by MTT assay relative to control. The conditions noted are these: Rattus norvegicus, read-out: Activity. A digest of the protocol:
as §1

The test system of test [4] is PC-12. In words: Antioxidant effect against hydrogen peroxide-induced impairment in PC12 cells assessed as cell viability at 10 uM by MTT assay relative to control. The conditions noted are these: Rattus norvegicus, read-out: Activity. A digest of the protocol: as §1
Test [5] deals with PC-12. In words: Antioxidant effect against hydrogen peroxide-induced impairment in PC12 cells assessed as cell viability at 50 uM by MTT assay relative to control. The conditions noted are these: Rattus norvegicus, read-out: Activity. An outline of the steps:
as §1

For `COc1cc(C(O)C(CO)Oc2c(OC)cc([C@@H]3Oc4c(OC)cc(/C=C/C=O)cc4[C@H]3CO)cc2OC)ccc1O` (stereo not given in full), in test [1], the IC50 came to 147 µM. Also, the viability at 0.4 µM with PC-12 [2] was 56.9%. Moreover, the viability at 2 µM in the test with PC-12 [3] amounted to 56.8%. Also, the viability at 10 µM in the test on PC-12 [4] is 62.6%. Also, the viability at 50 µM in the test with PC-12 [5] was found to be 64.8%.

On to `COc1cc2c(c(OC)c1O)[C@@H](CO)[C@@H](c1cc(OC)c(OC)c(OC)c1)O2`, for which, in test [1], the IC50 was 45 µM. Moreover, in the test on PC-12 [2], the viability at 0.4 µM came out at 61.4%. For the same molecule, the viability at 2 µM in the test with PC-12 [3] was 58%. In addition, the viability at 10 µM in the test with PC-12 [4] came to 58.2%. The viability at 50 µM in the test on PC-12 [5] was 55%.

With `CCOC(c1ccc(O)c(OC)c1)C(O)CO` (stereo not given), the IC50 in test [1] worked out at 132 µM. In the test on PC-12 [2], the viability at 0.4 µM was found to be 54.1%. Besides, the viability at 2 µM in the test on PC-12 [3] came to 54.9%. In the test with PC-12 [4], the viability at 10 µM was found to be 56.8%. Also, the viability at 50 µM with PC-12 [5] turned out to be 57.3%.

`COc1cc([C@H](O)[C@@H](CO)Oc2c(OC)cc([C@@H]3OC[C@@H]4[C@H]3CO[C@H]4c3cc(OC)c(O[C@H](CO)[C@@H](O)c4cc(OC)c(O)c(OC)c4)c(OC)c3)cc2OC)ccc1O`: the IC50 in test [1] turned out to be 87 µM. Also, the viability at 0.4 µM with PC-12 [2] was found to be 51.9%. The viability at 2 µM in the test with PC-12 [3] stood at 54.3%. Besides, the viability at 10 µM in the test with PC-12 [4] turned out to be 54.7%. The viability at 50 µM with PC-12 [5] amounted to 54.1%.

On to `COc1cc(C(O)C(CO)Oc2ccc(C(O)C(CO)Oc3c(OC)cc([C@@H]4Oc5c(OC)cc(/C=C/C=O)cc5[C@H]4CO)cc3OC)cc2OC)ccc1O` (stereo not given in full), for which the half-maximal inhibitory concentration (IC50) in test [1] came to 201 µM. In the test with PC-12 [2], the viability at 0.4 µM is 52.8%. The viability at 2 µM in the test with PC-12 [3] amounted to 47.9%. Besides, the viability at 10 µM in the test with PC-12 [4] came to 64.4%. Also, the viability at 50 µM in the test on PC-12 [5] was 55.9%.

`COc1cc(C(O)C(CO)Oc2c(OC)cc(C(O)C(CO)Oc3c(OC)cc([C@@H]4Oc5c(OC)cc(/C=C/C=O)cc5[C@H]4CO)cc3OC)cc2OC)ccc1O` (stereo not given in full): the IC50 in test [1] came out at 127 µM. Further, the viability at 0.4 µM in the test with PC-12 [2] was determined as 50.3%. Besides, the viability at 2 µM with PC-12 [3] was found to be 54.7%. Also, in the test with PC-12 [4], the viability at 10 µM came out at 55.2%. Also, the viability at 50 µM in the test with PC-12 [5] stood at 51%.

As to `COc1cc(C(O)C(CO)Oc2c(OC)cc([C@@H]3OC[C@@H]4C(=O)OC[C@@H]43)cc2OC)ccc1O` (stereo not given in full), in test [1], the IC50 worked out at 72 µM. The viability at 0.4 µM in the test with PC-12 [2] is 59.3%. For the same molecule, the viability at 2 µM with PC-12 [3] turned out to be 61.8%. The viability at 10 µM with PC-12 [4] is 59.4%. Moreover, the viability at 50 µM with PC-12 [5] came to 45.7%.

As to `COc1cc([C@H](O)[C@@H](CO)Oc2c(OC)cc([C@@H]3OC[C@@H]4[C@H]3CO[C@H]4c3cc(OC)c(O[C@H](CO)[C@@H](O)c4ccc(O)c(OC)c4)c(OC)c3)cc2OC)ccc1O`, the IC50 in test [1] is 55 µM. The viability at 0.4 µM in the test on PC-12 [2] was 52.2%. For the same molecule, in the test on PC-12 [3], the viability at 2 µM was determined as 53.2%. For the same molecule, the viability at 10 µM in the test with PC-12 [4] was determined as 54.3%. The viability at 50 µM with PC-12 [5] turned out to be 55.3%.

For the molecule `CC1=NN(c2ccccc2)C(=O)C1` [EDARAVONE], the IC50 in test [1] is 27 µM. The viability at 0.4 µM in the test with PC-12 [2] stood at 55.5%. Besides, the viability at 2 µM in the test with PC-12 [3] turned out to be 53.1%. In addition, in the test with PC-12 [4], the viability at 10 µM was found to be 47.8%. The viability at 50 µM in the test with PC-12 [5] came out at 25.6%.
